Reference: ChEMBL document CHEMBL5370613, “Phenyl dialkynylcarbinols, a Bioinspired Series of Synthetic Antitumor Acetylenic Lipids” (J Med Chem, 2023)
Activity calls are given as the source filed them. The rule behind the calls is not given here.

Key:
[1] = Half life in female CD-1 mouse at 5 mg/kg, iv measured for 480 mins by LC-MS/MS analysis; type: ADME, organism-based; details: in vivo
Summary of the method: (§1)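 Female (or male, as per line) CD-1 mice, 3 per time point, given a single 5 mg/kg dose in 10% Kolliphor EL in saline (injections) or water (oral). Blood sampled 5–480 min; plasma extracted with CH₃CN and quantified by LC-MS/MS (ESI+, m/z 251.20) against a calibration curve in extracted plasma; parameters by non-compartmental analysis.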

[2] = Cmax in female CD-1 mouse at 5 mg/kg, po measured for 480 mins by LC-MS/MS analysis; type: ADME, organism-based; parameters: dose 5 mg/kg, time 480 min, route po; details: in vivo; summary of the method: as §1
[3] = Half life in female CD-1 mouse at 5 mg/kg, po measured for 480 mins by LC-MS/MS analysis; type: ADME, organism-based; details: in vivo; summary of the method: as §1
[4] = Tmax in female CD-1 mouse at 5 mg/kg, po measured for 480 mins by LC-MS/MS analysis; type: ADME, organism-based; details: in vivo
Summary of the method: (§2)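 Female (IP, SC, PO) or male (PO) CD-1 mice received 5 mg/kg in 10% Kolliphor EL vehicle, 3 mice per time point. Plasma was sampled at 5, 15, 30, 60, 120, 360 and 480 min, acetonitrile-extracted and quantified by LC-MS/MS against a calibration in extracted plasma. Tmax was the time of the observed maximum concentration.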

[5] = Clearance in female CD-1 mouse at 5 mg/kg, ip measured for 480 mins by LC-MS/MS analysis; type: ADME, organism-based; details: in vivo; summary of the method: as §1
[6] = AUC in female CD-1 mouse at 5 mg/kg, ip measured for 480 mins by LC-MS/MS analysis; type: ADME, organism-based; parameters: dose 5 mg/kg, time 480 min, route ip; details: in vivo; summary of the method: as §1
[7] = Bioavailability in female CD-1 mouse at 5 mg/kg, ip measured for 480 mins by LC-MS/MS analysis; type: ADME, organism-based; details: in vivo; summary of the method: as §1
[8] = Cmax in female CD-1 mouse at 5 mg/kg, sc measured for 480 mins by LC-MS/MS analysis; type: ADME, organism-based; parameters: dose 5 mg/kg, time 480 min, route sc; details: in vivo; summary of the method: as §1
[9] = Half life in female CD-1 mouse at 5 mg/kg, sc measured for 480 mins by LC-MS/MS analysis; type: ADME, organism-based; details: in vivo; summary of the method: as §1
[10] = Clearance in female CD-1 mouse at 5 mg/kg, sc measured for 480 mins by LC-MS/MS analysis; type: ADME, organism-based; details: in vivo; summary of the method: as §1
[11] = Bioavailability in female CD-1 mouse at 5 mg/kg, sc measured for 480 mins by LC-MS/MS analysis; type: ADME, organism-based; details: in vivo; summary of the method: as §1
[12] = Clearance in male CD-1 mouse at 5 mg/kg, iv measured for 480 mins by LC-MS/MS analysis; type: ADME, organism-based; details: in vivo; summary of the method: as §1
[13] = Cmax in male CD-1 mouse at 5 mg/kg, po measured for 480 mins by LC-MS/MS analysis; type: ADME, organism-based; parameters: dose 5 mg/kg, time 480 min, route po; details: in vivo; summary of the method: as §1
[14] = Tmax in male CD-1 mouse at 5 mg/kg, po measured for 480 mins by LC-MS/MS analysis; type: ADME, organism-based; details: in vivo; summary of the method: as §2
[15] = Volume of distribution in elimination phase in male CD-1 mouse at 5 mg/kg, po measured for 480 mins by LC-MS/MS analysis; type: ADME, organism-based; details: in vivo, read-out: Vz/F
Summary of the method: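 CD-1 mice (female for all routes, male for IV and PO) were dosed at 5 mg/kg in 10% Kolliphor EL in saline (injections) or water (oral), 3 mice per time point. Blood was taken at 5–480 min, and plasma was extracted with acetonitrile. LC-MS/MS positive ESI, m/z 251.20. Parameters came from non-compartmental analysis with a plasma calibration curve.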

[16] = Toxicity in Balb/c mouse assessed as sign of toxicity administered as three escalating doses of 2 to 10 mg/kg, iv per week and measured for 10 days; type: organism-based; details: in vivo, 240 h, dose 2-10 mg/kg, time 10 day
Summary of the method: (§3)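 Female adult Balb/c mice, 6 per group, received IV injections 3 times weekly for 3 weeks at 2, 5 or 10 mg/kg. Dosing solutions were 0.4, 1 and 2 mg/mL in saline with 10% Cremophor, given at 5 mL/kg, with IP substitution when IV was impossible. Mice were weighed thrice weekly and observed daily, with necropsy at endpoint.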

[17] = Toxicity in Balb/c mouse assessed as reduction in body weight at 2 to 5 mg/kg, iv administered 3 times per week and measured for 3 weeks; type: organism-based; details: in vivo, 504 h, dose 2-5 mg/kg; summary of the method: as §3
[18] = Toxicity in Balb/c mouse assessed as deteriorated health state with shaggy coat and diarrhea at 10 mg/kg, iv administered 3 times per week and measured on day 15; type: organism-based; details: in vivo, 360 h, time 15 day; summary of the method: as §3
[19] = Toxicity in Balb/c mouse assessed as organ damage at 10 mg/kg, iv administered 3 times per week and measured on day 15; type: organism-based; details: in vivo, 360 h, time 15 day; summary of the method: as §3
U2OS [20] = test: Cytotoxicity against human U2OS cells with HSD17B11 knockout complemented with HSD17B11-GFP assessed as cell viability at 1 uM incubated for 72 hrs by SRB assay relative to control; type: functional; details: read-out: Activity
Summary of the method: (§4)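 U2OS HSD17B11-KO cells stably complemented with GFP, HSD17B11-GFP or HSD17B13-GFP, exposed to 1 μM compound for 72 h in complete medium; viability read by SRB assay, in three independent experiments.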

U2OS [21] = test: Cytotoxicity against human U2OS cells with HSD17B11 knockout complemented with GFP assessed as cell viability at 1 uM incubated for 72 hrs by SRB assay relative to control; type: functional; details: read-out: Activity; summary of the method: as §4
U2OS [22] = test: Activation of unfolded protein response in human U2OS cells assessed as increase in PERK autophosphorylation at T980 residue at 1 uM incubated for 2 to 6 hrs by immunoblotting analysis; type: functional, cell-based; details: time 2-6 hrs
Summary of the method: (§5)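 U2OS cells in complete growth medium treated at 1 μM for the indicated times, with 50 μM z-VAD-fmk added 1 h beforehand where stated; lysed in SDS buffer (Tris-HCl pH 6.8, 4% SDS) and immunoblotted, detected with HRP secondary antibodies and chemiluminescence.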

U2OS [23] = test: Activation of unfolded protein response in human U2OS cells assessed as reduction in full length ATF6 at 1 uM incubated for 2 to 6 hrs by immunoblotting analysis; type: functional, cell-based; details: time 2-6 hrs; summary of the method: as §5
U2OS [24] = test: Activation of unfolded protein response in human U2OS cells assessed as increase in HSP70 accumulation at 1 uM incubated for 2 to 6 hrs by immunoblotting analysis; type: functional, cell-based; details: time 2-6 hrs; summary of the method: as §5
U2OS [25] = test: Induction of ER stress in human U2OS cells assessed as vacuolization at 1 uM incubated for 12 hrs in presence of z-VAD-fmk by phase contrast microscopic analysis; type: functional, cell-based
Summary of the method: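 U2OS cells pre-incubated 1 h with 50 μM z-VAD-fmk, then exposed 12 h to 1 μM compound; morphology viewed by phase contrast.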

U2OS [26] = test: Activation of unfolded protein response in human U2OS cells assessed as increase in IRE1alpha autophosphorylation at S724 residue at 1 uM incubated for 12 hrs in presence of z-VAD-fmk by immunoblotting analysis; type: functional, cell-based; summary of the method: as §5
U2OS [27] = test: Induction of ER stress in human U2OS cells expressing Ub-G76V-YFP substrate assessed as inhibition of ubiquitin-proteasome system by measuring increase in […]-positive cells at 1 uM incubated for 4 hrs by flow cytometry analysis relative to control; type: functional; parameters: scale not given: the % may be the effect or the level left
Summary of the method: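 U2OS stably expressing Ub-G76V-YFP treated 4 h at 1 μM in complete medium (50 nM bortezomib as reference); trypsinised, fixed in 2% PFA, ≥32 000 cells acquired by flow cytometry; YFP-positive gate set on untreated cells.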

C#C[C@H](O)C#Cc1ccc(CCCCCCCC)cc1
half-life [1]: 40 min
Cmax [2]: 200 nM
half-life [3]: 33 min
Tmax [4]: 5 min
CL/F [5]: 414 mL/min/kg
AUC at 8 h [6]: 201 ng·h/mL
bioavailability [7]: 26%
Cmax [8]: 200 nM
half-life [9]: 147 min
CL/F [10]: 675 mL/min/kg
bioavailability [11]: 16%
clearance [12]: 108 mL/min/kg
Cmax [13]: 260 nM
Tmax [14]: 15 min
Vd/F [15]: 97.2 L/kg
Activity [16]: Non-Toxic
Activity [17]: Non-Toxic
Activity [18]: Toxic
Activity [19]: Non-Toxic
viability at 1 µM (U2OS [20]): 0%
viability at 1 µM (U2OS [21]): 90%
Activity (U2OS [22]): Active
Activity (U2OS [23]): Active
Activity (U2OS [24]): Active
Activity (U2OS [25]): Active
Activity (U2OS [26]): Active
Activity (U2OS [27]): 87.5%
